Active and inactive are the calls of the source. No cut-off for these calls is given here.
How the values were obtained:
Histone deacetylase 1 = Histone deacetylase 1 (Homo sapiens, UniProt Q13547); experiment: Inhibition of recombinant human C-terminal FLAG-tagged HDAC1 expressed in human HEK293F cells using Fluor-de-lys substrate as substrate incubated for 3 hrs followed by substrate addition and measured after 60 mins by fluorescence based assay
Histone deacetylase 2 = Histone deacetylase 2 (Homo sapiens, UniProt Q92769); experiment: Inhibition of recombinant human C-terminal FLAG-tagged HDAC2 expressed in human HEK293F cells using Fluor-de-lys substrate as substrate incubated for 3 hrs followed by substrate addition and measured after 60 mins by fluorescence based assay
Histone deacetylase 3 [1] = molecular target: T1, Histone deacetylase 3 (Homo sapiens, UniProt O15379); experiment: Inhibition of recombinant human FLAG-tagged HDAC3 expressed in human HEK293F cells co-expressing His6-tagged SMRT (1 to 899 residues) using Fluor-de-lys substrate as substrate incubated for 3 hrs followed by substrate addition and measured after 60 mins by fluorescence based assay
[2] = molecular target: T2, Class 1 histone deacetylase (Homo sapiens, UniProt Q13547+O15379+Q92769+Q9BY41); type: tissue-based; conditions: 2c4
[3] = Fraction unbound in rat plasma; type: ADME, cell-free
[4] = Genotoxicity in Salmonella typhimurium TA1535 in presence of liver S9 fraction by Ames test; type: toxicity, subcellular; conditions: salmonella enterica subsp. enterica serovar typhimurium
Method in brief: (§1)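 Exploratory, non-GLP Ames mutagenicity test run on a 3-strain panel.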

[5] = molecular target: T3, Nuclear receptor subfamily 1 group I member 2 (Homo sapiens, UniProt O75469); experiment: Activation of PXR (unknown origin) expressed in human DPX2 cells co-expressing luciferase gene under control of CYP3A4 promoter assessed as induction of CYP3A4 transcriptional activity incubated for overnight by luminescence based analysis; type: ADME, cell-based
T3 sequence (O75469 whole entry): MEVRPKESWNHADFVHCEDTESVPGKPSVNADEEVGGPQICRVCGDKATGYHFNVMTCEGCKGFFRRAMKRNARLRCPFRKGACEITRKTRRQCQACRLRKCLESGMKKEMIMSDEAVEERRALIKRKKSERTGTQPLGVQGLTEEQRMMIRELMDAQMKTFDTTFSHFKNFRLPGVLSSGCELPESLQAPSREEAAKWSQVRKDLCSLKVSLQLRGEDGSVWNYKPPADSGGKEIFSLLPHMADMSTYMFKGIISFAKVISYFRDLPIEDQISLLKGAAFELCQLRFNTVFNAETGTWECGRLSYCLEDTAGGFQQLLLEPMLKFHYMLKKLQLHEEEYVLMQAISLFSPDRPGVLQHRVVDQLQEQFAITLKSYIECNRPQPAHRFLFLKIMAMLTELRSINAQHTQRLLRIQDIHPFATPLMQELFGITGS

Cytochrome P450 2C9 = Cytochrome P450 2C9 (Homo sapiens, UniProt P11712); experiment: Inhibition of CYP2C9 in human liver microsomes assessed as reduction in 4'-hydroxy diclofenac level using diclofenac as substrate incubated for 10 mins by LC-MS/MS analysis; type: ADME
[6] = molecular target: T2, Class 1 histone deacetylase; experiment: Inhibition of class 1 HDAC in human Jurkat 2C4 model of HIV latency assessed as reactivation of HIV latency incubated for 18 to 24 hrs in presence of 5% heat inactivated NHS by Steady-Glo luciferase assay; type: tissue-based
[7] = molecular target: T2, Class 1 histone deacetylase; experiment: Inhibition of class 1 HDAC in quiescent human primary T-cell model of VSV-G pseudotyped HIV-1 latency assessed as reactivation of HIV latency incubated for 24 hrs in presence of 10% FBS by NanoGlo luciferase assay; type: tissue-based
[8] = Genotoxicity in Salmonella typhimurium TA98 in presence of liver S9 fraction by Ames test; type: toxicity, subcellular; conditions: salmonella enterica subsp. enterica serovar typhimurium; method in brief: as §1
[9] = Genotoxicity in Salmonella typhimurium TA100 in presence of liver S9 fraction by Ames test; type: toxicity, subcellular; conditions: salmonella enterica subsp. enterica serovar typhimurium; method in brief: as §1
[10] = Plasma clearance in Wistar Han rat; type: ADME
[11] = Half life in Wistar Han rat; type: ADME; conditions: in vivo
[12] = Oral bioavailability in Wistar Han rat; type: ADME, organism-based; conditions: in vivo
[13] = molecular target: 5-hydroxytryptamine receptor 2B (Homo sapiens, UniProt P41595); experiment: Inhibition of human 5HT2B receptor
Method in brief: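 Off-target selectivity screen of 115 receptor, enzyme and transporter binding and biochemical assays. Compound tested in duplicate at 10 μM.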

Histone deacetylase 3 [14] = molecular target: T1, Histone deacetylase 3; experiment: Inhibition of recombinant human FLAG-tagged HDAC3 expressed in human HEK293F cells co-expressing His6-tagged SMRT (1 to 899 residues) assessed as fast-on/fast-off kinetics inhibition using Fluor-de-lys substrate as substrate by fluorescence based analysis
Histone deacetylase 3 [15] = molecular target: T1, Histone deacetylase 3; experiment: Inhibition of recombinant human FLAG-tagged HDAC3 expressed in human HEK293F cells co-expressing His6-tagged SMRT (1 to 899 residues) assessed as rapid dissociation inhibition using Fluor-de-lys substrate as substrate measured after compound dilution by jump dilution based analysis
[16] = molecular target: T2, Class 1 histone deacetylase; experiment: Ratio of IC50 for inhibition of class 1 HDAC in human Jurkat 2C4 model of HIV latency in presence of 5% heat inactivated NHS to IC50 for inhibition of class 1 HDAC in human Jurkat 2C4 model of HIV latency in presence of 0.1% heat inactivated NHS by Steady-Glo luciferase assay
Method in brief: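 Latent HIV luciferase-reporter Jurkat cells were treated with compound and latency reversal was read as increased luminescence. […] Values are means of at least two measurements.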

Chain of Histone deacetylase 1 (Q13547 whole entry): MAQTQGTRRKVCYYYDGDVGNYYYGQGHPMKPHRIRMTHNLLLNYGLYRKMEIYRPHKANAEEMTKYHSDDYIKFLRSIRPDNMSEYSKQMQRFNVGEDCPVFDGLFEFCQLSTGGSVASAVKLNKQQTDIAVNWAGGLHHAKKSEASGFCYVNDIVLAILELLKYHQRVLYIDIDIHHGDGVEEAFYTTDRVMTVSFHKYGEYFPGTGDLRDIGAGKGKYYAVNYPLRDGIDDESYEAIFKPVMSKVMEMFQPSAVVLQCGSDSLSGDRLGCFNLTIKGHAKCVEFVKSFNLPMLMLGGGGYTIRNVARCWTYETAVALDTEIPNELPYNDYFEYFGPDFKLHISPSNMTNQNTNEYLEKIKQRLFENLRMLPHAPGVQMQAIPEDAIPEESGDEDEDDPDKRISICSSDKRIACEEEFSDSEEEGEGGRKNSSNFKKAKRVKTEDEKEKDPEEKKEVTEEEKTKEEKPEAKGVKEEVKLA
Chain of Cytochrome P450 2C9 (P11712 whole entry): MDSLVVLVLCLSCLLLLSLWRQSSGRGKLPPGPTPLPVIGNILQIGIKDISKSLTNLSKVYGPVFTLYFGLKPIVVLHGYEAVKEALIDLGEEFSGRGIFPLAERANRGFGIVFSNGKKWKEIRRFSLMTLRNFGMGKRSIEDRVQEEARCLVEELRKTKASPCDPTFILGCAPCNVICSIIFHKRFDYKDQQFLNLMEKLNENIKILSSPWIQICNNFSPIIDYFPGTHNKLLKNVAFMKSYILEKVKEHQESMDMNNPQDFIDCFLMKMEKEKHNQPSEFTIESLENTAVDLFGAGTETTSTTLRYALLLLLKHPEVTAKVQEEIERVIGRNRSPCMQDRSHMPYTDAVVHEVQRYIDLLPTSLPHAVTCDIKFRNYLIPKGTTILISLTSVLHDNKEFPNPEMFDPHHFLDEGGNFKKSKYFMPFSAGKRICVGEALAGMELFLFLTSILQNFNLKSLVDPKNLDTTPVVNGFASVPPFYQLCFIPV
Chain of Histone deacetylase 2 (Q92769 whole entry, the tested form may be a part): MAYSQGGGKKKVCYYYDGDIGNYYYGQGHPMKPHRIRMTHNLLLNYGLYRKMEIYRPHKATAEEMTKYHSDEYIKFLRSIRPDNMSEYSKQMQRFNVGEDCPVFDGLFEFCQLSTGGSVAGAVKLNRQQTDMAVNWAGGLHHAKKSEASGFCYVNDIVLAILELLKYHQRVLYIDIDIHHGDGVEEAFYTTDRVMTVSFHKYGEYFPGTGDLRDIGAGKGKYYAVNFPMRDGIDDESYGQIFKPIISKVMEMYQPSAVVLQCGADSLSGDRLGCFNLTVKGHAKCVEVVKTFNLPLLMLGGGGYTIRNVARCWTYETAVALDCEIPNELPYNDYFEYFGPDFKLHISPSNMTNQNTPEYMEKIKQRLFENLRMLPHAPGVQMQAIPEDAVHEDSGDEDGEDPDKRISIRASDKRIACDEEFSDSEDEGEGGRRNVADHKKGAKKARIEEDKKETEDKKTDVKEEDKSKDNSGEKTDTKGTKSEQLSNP
T1 sequence (O15379 whole entry, the tested form may be a part): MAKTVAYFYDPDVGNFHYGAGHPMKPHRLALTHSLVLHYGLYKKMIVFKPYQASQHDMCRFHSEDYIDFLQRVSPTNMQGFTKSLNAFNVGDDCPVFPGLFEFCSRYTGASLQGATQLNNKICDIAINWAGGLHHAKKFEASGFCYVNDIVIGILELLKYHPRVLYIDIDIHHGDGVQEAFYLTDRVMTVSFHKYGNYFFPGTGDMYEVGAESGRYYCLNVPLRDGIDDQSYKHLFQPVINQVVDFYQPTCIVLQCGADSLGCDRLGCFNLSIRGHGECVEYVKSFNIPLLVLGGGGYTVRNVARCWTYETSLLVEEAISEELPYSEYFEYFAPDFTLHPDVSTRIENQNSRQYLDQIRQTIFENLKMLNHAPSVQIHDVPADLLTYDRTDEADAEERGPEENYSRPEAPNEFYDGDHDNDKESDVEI
Chain of 5-hydroxytryptamine receptor 2B (P41595 whole entry): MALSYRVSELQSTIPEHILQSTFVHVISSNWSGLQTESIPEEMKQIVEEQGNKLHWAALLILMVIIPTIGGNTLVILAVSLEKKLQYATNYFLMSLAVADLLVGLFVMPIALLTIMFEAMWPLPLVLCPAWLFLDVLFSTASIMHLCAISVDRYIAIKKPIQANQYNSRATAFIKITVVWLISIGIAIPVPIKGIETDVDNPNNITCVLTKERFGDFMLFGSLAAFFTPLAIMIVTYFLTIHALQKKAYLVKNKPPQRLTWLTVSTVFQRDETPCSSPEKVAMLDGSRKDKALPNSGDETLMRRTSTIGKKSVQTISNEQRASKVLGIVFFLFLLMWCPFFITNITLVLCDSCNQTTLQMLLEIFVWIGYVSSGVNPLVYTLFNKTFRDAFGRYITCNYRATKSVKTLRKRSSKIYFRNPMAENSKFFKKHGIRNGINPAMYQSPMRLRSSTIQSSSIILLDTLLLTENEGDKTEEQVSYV
T2 sequence (O15379 whole entry, looked up): as the sequence (O15379 whole entry, the tested form may be a part) above
T2 sequence (Q13547 whole entry, looked up): as the sequence (Q13547 whole entry) above
T2 sequence (Q92769 whole entry, looked up): as the sequence (Q92769 whole entry, the tested form may be a part) above
T2 sequence (Q9BY41 whole entry, looked up): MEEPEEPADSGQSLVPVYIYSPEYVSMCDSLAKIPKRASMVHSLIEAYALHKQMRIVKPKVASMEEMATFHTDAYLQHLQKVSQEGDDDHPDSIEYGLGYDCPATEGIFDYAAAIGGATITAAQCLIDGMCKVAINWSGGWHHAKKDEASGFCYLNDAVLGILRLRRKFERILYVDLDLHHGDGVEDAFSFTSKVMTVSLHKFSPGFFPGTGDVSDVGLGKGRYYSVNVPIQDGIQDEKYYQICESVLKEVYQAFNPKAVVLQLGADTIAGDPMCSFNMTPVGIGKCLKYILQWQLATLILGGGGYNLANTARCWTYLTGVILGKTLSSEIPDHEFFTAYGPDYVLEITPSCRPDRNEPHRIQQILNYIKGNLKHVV

Structure (SMILES) | IC50 (Histone deacetylase 1) [nM] | IC50 (Histone deacetylase 2) [nM] | IC50 (Histone deacetylase 3 [1]) [nM] | IC50 [2] [µM] | Fu [3] | EC50 [5] [nM] | IC50 (Cytochrome P450 2C9) [nM] | also measured
CC[C@H](NC(=O)C1CN(C)C1)c1ncc(-c2cc3ccccc3nc2OC)[nH]1 | 23000 | > 50000 | 28000 | > 40 |  |  |  | 
CCC(=O)CCCCC[C@H](NC(=O)C1CN(C)C1)c1ncc(-c2cc3ccccc3nc2OC)[nH]1 |  |  |  |  | 0.0574 |  |  | 
CCCCC[C@H](NC(=O)C1CN(C)C1)c1ncc(-c2cc3ccccc3nc2OC)[nH]1 | 4700 | > 17000 | 3500 | > 40 |  |  |  | 
CCCC[C@H](NC(=O)[C@H](CN)c1c(C)[nH]c2ccc(OC)cc12)c1ncc(-c2cc3ccccc3nc2OC)[nH]1 |  |  |  |  | < 0.0001 |  |  | 
CCCC[C@H](NC(=O)[C@H](C)c1c(C)[nH]c2ccc(O)cc12)c1ncc(-c2cc3ccccc3nc2OC)[nH]1 | 37 | 87 | 55.2 | 0.24 | 0.0006 | 1900 | 2500 | Activity [4]: Non-Toxic; IC50 [6]: 3.2 µM; IC50 [7]: 2.1 µM; Activity [8]: Non-Toxic; Activity [9]: Non-Toxic; clearance [10]: 25 mL/min/kg; half-life [11]: 72 min; F [12]: 26%; IC50 [13]: < 1000 nM; inhibition (Histone deacetylase 3 [14]): Active; inhibition (Histone deacetylase 3 [15]): Active; Ratio IC50 [16]: 10
CCCC[C@H](NC(=O)[C@H](C)c1c(C)[nH]c2ccc(OC)cc12)c1ncc(-c2cc3ccccc3nc2OC)[nH]1 | 47 | 120 | 210 | 0.3 |  | 2900 | 2900 | 
COc1nc2ccccc2cc1-c1cnc(CNC(=O)C2CN(C)C2)[nH]1 |  | > 50000 | 15000 |  |  |  |  | 
O=C(/C=C/c1cccc(S(=O)(=O)Nc2ccccc2)c1)NO [BELINOSTAT] |  |  |  |  | 0.138 |  |  | 
O=C(CCCCCCC(=O)Nc1ccccc1)NO [VORINOSTAT] |  |  |  |  | 0.75 |  |  | 
CCCC[C@H](NC(=O)C1CN(C)C1)c1ncc(-c2cc3ccccc3nc2OC)[nH]1 | 280 | 750 | 160 | 17 |  | > 30000 | 50000 | Activity [4]: Non-Toxic; Activity [8]: Non-Toxic; Activity [9]: Non-Toxic; inhibition (Histone deacetylase 3 [14]): Active; inhibition (Histone deacetylase 3 [15]): Active
CCCC[C@H](NC(=O)Cc1c[nH]c2ccc(OC)cc12)c1ncc(-c2cc3ccccc3nc2OC)[nH]1 | 250 | 500 | 360 | 0.86 |  | 2500 | 1600 | 
CCCCCCCC[C@H](NC(=O)C1CN(C)C1)c1ncc(-c2cc3ccccc3nc2OC)[nH]1 | 18000 | > 50000 | 5200 | > 40 |  |  |  | 
CCC[C@H](NC(=O)C1CN(C)C1)c1ncc(-c2cc3ccccc3nc2OC)[nH]1 | 390 | 3400 | 300 | 11 |  |  |  | 
CCCC[C@H](NC(=O)Cc1c[nH]c2ccccc12)c1ncc(-c2cc3ccccc3nc2OC)[nH]1 | 770 | 2700 | 340 | 40 |  | 4400 | 3400 | 
CCCC[C@H](NC(=O)[C@H](CN)c1c(C)[nH]c2ccc(O)cc12)c1ncc(-c2cc3ccccc3nc2OC)[nH]1 | 2 | 5 | 4.7 | 1.3 | < 0.0001 | > 30000 | > 50000 | IC50 [6]: 7.4 µM; IC50 [7]: 4.5 µM
COc1nc2ccccc2cc1-c1cnc([C@H](C)NC(=O)C2CN(C)C2)[nH]1 | > 50000 | > 50000 | > 50000 | > 40 |  |  |  | 
